The entries come from a sample that favours hits as a whole.
HUVEC prolif 384 = human endothelial cell proliferation inhibition; AID 648; HUVEC proliferation, CellTiter-Glo luminescence, 72 h; stronger effect = lower value; viability, % at 10 µM (by protocol); hit rate 1.1% among 86,000;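 active = viability at or below 30%; inactive = viability above 30%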;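 also: 100% = median luminescence of DMSO-only cell control wells on each plate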
Pyk2 oligo antag = blocks oligomerization of human Pyk2 in cells | Q14289 | Q293 cells, Pyk2 FERM NanoBiT luminescence; stronger effect = lower value | z-score (the deposit names both 25 µM and 10 µM) | hit rate 0.83% among 99,000 | AID 1347419;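 active = Z-score of -3 or lower, scaled per plate to the spread of control and sample wells; inactive = z-score above -3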;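 also: negative z-score means lost luminescence so less FERM oligomerization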
Target sequence (Q14289 whole entry, looked up): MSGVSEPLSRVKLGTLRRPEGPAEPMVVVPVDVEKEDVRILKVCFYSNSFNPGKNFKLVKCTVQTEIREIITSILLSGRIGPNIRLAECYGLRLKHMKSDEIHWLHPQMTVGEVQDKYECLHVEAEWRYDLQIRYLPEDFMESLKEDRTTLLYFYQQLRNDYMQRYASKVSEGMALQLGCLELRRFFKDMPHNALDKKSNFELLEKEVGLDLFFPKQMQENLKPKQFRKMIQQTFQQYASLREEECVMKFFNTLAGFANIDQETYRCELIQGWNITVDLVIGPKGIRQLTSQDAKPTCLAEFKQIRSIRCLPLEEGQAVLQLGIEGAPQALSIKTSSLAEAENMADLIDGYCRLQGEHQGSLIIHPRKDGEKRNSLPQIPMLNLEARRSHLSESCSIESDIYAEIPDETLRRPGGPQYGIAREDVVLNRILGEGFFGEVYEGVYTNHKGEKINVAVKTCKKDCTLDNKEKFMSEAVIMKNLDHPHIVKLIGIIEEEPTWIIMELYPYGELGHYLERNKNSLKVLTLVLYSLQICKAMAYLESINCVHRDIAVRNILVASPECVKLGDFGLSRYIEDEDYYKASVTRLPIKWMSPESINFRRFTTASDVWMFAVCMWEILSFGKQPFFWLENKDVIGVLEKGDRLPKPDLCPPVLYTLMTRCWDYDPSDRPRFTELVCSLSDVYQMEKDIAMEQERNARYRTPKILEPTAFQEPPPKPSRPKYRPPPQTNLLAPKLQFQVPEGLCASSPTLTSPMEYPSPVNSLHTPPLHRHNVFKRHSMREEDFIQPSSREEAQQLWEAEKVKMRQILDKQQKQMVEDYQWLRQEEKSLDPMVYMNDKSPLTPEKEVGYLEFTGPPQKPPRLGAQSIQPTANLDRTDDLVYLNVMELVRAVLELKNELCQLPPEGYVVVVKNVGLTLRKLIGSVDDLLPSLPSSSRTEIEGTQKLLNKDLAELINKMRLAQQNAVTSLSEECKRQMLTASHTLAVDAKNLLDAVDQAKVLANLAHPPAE
bCat KO growth = beta-catenin-lacking colon tumor cell growth suppression. AID 818. HCT116 beta-catenin knockout viability, CellTiter-Glo, 60 h; stronger effect = lower value. hit rate 1.5% among 140,000. viability, % at 10 µM;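 active = viability at or under a set limit, the compound median less 4 SD, cut at about 6% in these data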;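 also: 0% = Hyamine 1622 control at 20 µM and 100% = untreated cell control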
H69AR growth 86K = blocks growth of human H69AR lung tumor cells. H69AR lung tumor viability, ATP luminescence, 72 h; stronger effect = lower value. viability, % at 10 µM. hit rate 6% among 85,000. AID 598;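 active = viability at or below 40%; inactive = viability above 40%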;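 also: multidrug resistant small cell line overexpressing MRP-1 efflux transporter; 100% = mean luminescence of untreated control wells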
Lung fibro prol = blocks proliferation of human lung fibroblasts. viability, % at 10 µM. hit rate 1.1% among 85,000. LL 47 human lung fibroblast viability, ATP luminescence; stronger effect = lower value. AID 719;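 active = viability at or below 50% in the single dose screen; inactive = viability above 50%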;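 also: compound exposure lasted 72 h before the ATP readout; 100% = median luminescence of untreated cell-only wells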
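Signal: luminescent ATP detection, CellTiter-Glo; assay system: LL 47 human lung fibroblasts; input: 1,150 cells/well; incubation: overnight cell rest, 72 h compound treatment at 37 °C; measure: % viability versus median cells-only luminescence; medium: IMEM growth medium with 15% fetal bovine serum; dosing: compound addition at 0.1% DMSO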
PTEN del growth = growth suppressors of cells with PTEN tumor suppressor deletion | HCT116 PTEN-null viability, CellTiter-Glo, 60 h; stronger effect = lower value | viability, % at 10 µM | hit rate 1.2% among 140,000;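 active = viability at or below a set limit, 4 SD under the median of all tested compounds, cut at about 3.7% in these data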;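 also: PTEN knockout HCT116 line with beta catenin targeted HCT116 as companion control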
The depositor's hits bear a star; x = no result given.

SMILES	HUVEC prolif 384	Pyk2 oligo antag	bCat KO growth	H69AR growth 86K	Lung fibro prol	PTEN del growth
Cc1ccc(-c2nc(-c3cccnc3)sc2CC(=O)Nc2ccc3nc(C)sc3c2)cc1	x	x	73.8	x	x	69.5
Cc1cc(C)n(-c2nnc(C)n2/N=C/c2cc(Br)ccc2OCc2ccccc2)n1	40.6	-1.1	9.4	25.6*	67.4	9.5
CC(C)(O)C#Cc1ccc(C(=O)NCc2ccccc2)s1	102.7	1.27	x	88.5	96.7	x
O=C(Nc1ccccc1-c1ccccc1NC(=O)c1ccco1)c1ccco1	89.9	0	97.3	39.8*	101.8	93.2
COc1ccc(NC(=O)c2ccc3nccnc3c2)cc1	99.1	-0.65	96.9	101.9	95.1	93.5
Oc1ccc(CNCC2COc3ccccc3O2)cc1 (configuration not stated)	x	-0.88	95.8	x	x	99.6
C=CCNC(=O)c1ccccc1NC(=O)c1ccc(Cl)c(S(=O)(=O)Nc2ccccc2)c1	x	-3.83*	44.1	x	x	35.7
COc1ccc2c(c1OC)C(=O)N1N=C(c3ccc(O)cc3)CC21 (configuration not stated)	x	-0.5	70.5	x	x	76.5
COc1ccc(OC)c(NS(=O)(=O)c2ccc(SC)cc2)c1	62.1	-0.18	22.5	13.9*	84.1	26.9
CCOc1ccc(NC(=O)CCN2CCN(c3ccccc3F)CC2)cc1	70.8	0.83	42.6	24.5*	92.7	44.1
COc1ccc(Nc2ncc(C(=O)N3CCN(Cc4ccccc4)CC3)c3ccccc23)cc1	52.3	-3.51*	3.9*	62.3	77.9	3.4*
CCNc1nc(NC(C)(C)C)nc(N(C#N)CC)n1	96.6	-0.6	96.6	33.5*	94.3	100.5
O=C(CNc1ccc2ccccc2c1)N/N=C/c1cc2ccccc2nc1Cl	x	x	65.5	x	x	69.5
O=C1c2ccccc2-c2onc3ccc(Oc4ccccc4)c1c23	4.4*	-1.56	1.9*	2.1*	2.8*	1.5*
CCCC(=O)N1CCN(c2ccc(NC(=O)c3cc4ccccc4o3)cc2Cl)CC1	2.1*	-2.7	105.4	13.5*	16.1*	96.3
CCN(CC)S(=O)(=O)c1cccc(-c2nnc(SCC(=O)NC3CCCCCCC3)n2N)c1	93.7	-0.46	82.1	46.8	94.6	83.8
COC(=O)c1ccc(CSc2nnc(NC(=O)C3CC(=O)N(Cc4ccc(C)cc4)C3)s2)cc1 (configuration not stated)	x	x	103.0	x	x	96.3
CCCNC(=O)c1c(NC(=O)C2COc3ccccc3O2)sc2c1CCCC2 (configuration not stated)	39.9	0.93	37.6	29.1*	12.6*	20.9
CCCc1ccc(OCc2nc(-c3ccc(NC(=O)c4ccco4)cc3)no2)cc1	50.8	0	10.6	9.2*	50.9	9.6
COc1c(S(=O)(=O)N2CCCCC2)ccc2c(S(=O)(=O)N3CCCCC3)cccc12	80.8	-3.47*	x	69.7	93.5	x
COc1cc(/C=C/C(=O)OCC(=O)NCC2CCCO2)ccc1OCC#N (configuration not stated)	x	1.75	95.4	x	x	94.1
O=C(C(Cl)Cl)N1c2ccccc2OCC1c1ccccc1 (configuration not stated)	x	-1.68	12.3	x	x	14.9
Cc1cc(C2C(C#N)=C(N)Oc3n[nH]c(C)c32)c(C)s1 (configuration not stated)	85.0	-0.19	63.3	76.8	94.5	70.8
COc1ccc2[nH]c3c(N4CCN(Cc5ccc6c(c5)OCO6)CC4)ncnc3c2c1	54.1	-1.37	11.3	48.6	89.5	8.0
Cc1ccc(-n2ncc3c(N4CCCC4)ncnc32)c(C)c1	98.6	0.3	99.3	55.4	96.9	100.8
SMILES	HUVEC prolif 384	Pyk2 oligo antag	bCat KO growth	H69AR growth 86K	Lung fibro prol	PTEN del growth
Cc1cnn(-c2cc(N/N=C/c3ccccc3)ncn2)c1	x	-0.47	99.9	x	x	90.7
Nc1c(C(=O)NCc2ccc(F)cc2)c2nc3ccccc3nc2n1CCCN1CCOCC1	5.1*	0.22	1.3*	1.2*	68.3	1.0*
NNC(=O)CN1C(c2ccc(Cl)cc2)=Nc2ccc(Br)cc2C1c1ccccc1 (configuration not stated)	x	-3.35*	85.7	x	x	80.0
CCOc1cc(/C=C2/C(=N)N3C=CSC3=NC2=O)ccc1OCCCOc1ccccc1C	17.8*	0.33	90.8	6.5*	32.5*	92.6
CCCCNc1cc(C)nc(NCc2ccccc2)n1	4.4*	1.92	1.3*	9.9*	53.3	1.5*
CCCCN(CC)S(=O)(=O)c1ccc(C(=O)Nc2nnc(-c3ccccc3Cl)o2)cc1	3.3*	-2.71	15.9	27.2*	74.7	15.8
Clc1ccc(CNCCC2=CCCCC2)cc1	x	-0.31	72.3	x	x	72.9
O=C(c1cccc(F)c1)N1CCN(c2cccc(Cl)c2)CC1	65.0	0.62	22.9	18.3*	71.8	24.5
Clc1ccc(-n2ncc3c(NCC4CCCO4)ncnc32)cc1 (configuration not stated)	61.3	x	50.3	19.5*	92.5	50.2
Clc1ccc(-c2nnc(COc3ncnc4sccc34)o2)cc1	x	x	90.8	x	x	93.1
O=C(NC(=S)Nc1nc2c(s1)CSc1ccccc1-2)c1ccccc1	74.9	0.86	75.3	51.4	87.1	83.6
COc1cccc(CNc2ccc(N3CCC(C)CC3)cc2)c1OC	92.6	-0.3	58.9	13.7*	99.0	73.9
Cc1nn(Cc2ccc(Cl)cc2Cl)c(Cl)c1/C=N/NC(=O)CNc1cccc(C(F)(F)F)c1	x	x	1.8*	x	x	2.3*
CCN(CC)S(=O)(=O)c1ccc(OC(C)C)c(NC(=O)c2c3c(nc4ccccc24)CCN(Cc2ccccc2)C3)c1	x	-0.33	64.6	x	x	61.6
COCC(C)n1c(C)cc(C(=O)COC(=O)c2c(NC(C)=O)sc(C)c2C)c1C (configuration not stated)	30.9	-0.21	x	3.2*	62.1	x
Cc1nn(CCC(N)=S)c2nc(-c3cccs3)cc(C(F)(F)F)c12	x	x	72.8	x	x	61.5
Cc1ccc2[nH]c(=O)c(CN(CCCN3CCOCC3)Cc3nnnn3C3CCCC3)cc2c1	94.1	0.34	82.5	85.2	88.5	91.7
CCOC(=O)C(C(=O)OCC)C(Nc1cccc(Br)c1)c1ccccc1 (configuration not stated)	x	-1.18	3.5*	x	x	1.6*
Cc1ccc(C(=O)CSc2nn3c(=O)c(C(C)(C)C)nnc3s2)cc1	70.6	1.84	89.8	53.2	99.1	85.8
Cc1cc(C)c2oc(C(=O)Nc3ccc(S(=O)(=O)N4CCCC(C)C4)cc3)cc(=O)c2c1 (configuration not stated)	x	x	82.4	x	x	81.0
CC(C)(C)C1CCc2c(sc(NC(=O)c3ccco3)c2C(N)=O)C1 (configuration not stated)	75.5	-1.02	41.5	38.7*	59.3	50.6
Cc1sc2ncnc(NCC(c3ccco3)N3CCCC3)c2c1C (configuration not stated)	74.6	0.44	31.5	35.9*	89.0	41.1
Cc1ccccc1NS(=O)(=O)c1ccc(N2CCCC2=O)cc1	63.4	1.24	18.4	25.8*	49.0*	27.5
